Experimental findings from ChEMBL document CHEMBL1133838, “Novel 5-vinyl pyrimidine nucleosides with potent anti-hepatitis B virus activity” (Bioorg Med Chem Lett, 2001) are described below.

Values after ≈ are worked out from the molar mass of the structure shown. Where only a bound is given, the exact number is not on record here.

Experiment [1] concerns Vero. Nature of the experiment: Concentration required to inhibit plaque formation by HSV-1 strain KOS (TK+) in monolayers of vero cells. The format is functional, cell-based. The settings on record: Chlorocebus sabaeus. Summed up:
(§1)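 Vero cells seeded one day ahead. Infected with HSV-1 KOS (TK+) or TK-deficient KOSSB at ~100 PFU/well for 1 h at 37 °C. Inoculum replaced by medium with serial drug dilutions in duplicate, then refined by 1:2 dilutions. Acyclovir control at 5 and 1 μg/mL (TK+) or 50, 25, 10, 1 μg/mL (TK−). After 48 h at 37 °C, fixed with methanol and Giemsa-stained. Plaques counted against no-drug wells for EC50.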

Experiment [2] deals with Vero. Nature of the experiment: Compound was evaluated for cytotoxicity against stationary Vero cells using MTT assay. The class given is functional. The settings on record: Chlorocebus sabaeus. Summed up: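 Stationary Vero cells exposed to drug for 3 days. Viability read by MTT assay against untreated controls. CC50 taken as the concentration (μg/mL) giving 50% loss of viability. ">" means 50% was not reached at the highest concentration tested.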
(In general: Formazan colour is commonly taken as a measure of viable cells.)

A further experiment concerns Nucleic Acid. Put plainly: Concentration required to reduce the viral DNA in infected cells to 50% of untreated infected controls. The format is functional, cell-based. The settings on record: Duck hepatitis B virus. Summed up: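 Confluent primary hepatocyte cultures from chronically DHBV-infected Pekin ducks treated with drug. Viral DNA in cells measured against untreated infected controls. EC50 in μg/mL. Three independent experiments, with the range of EC50 reported.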

The subject of the next experiment is Duck hepatitis B virus. Nature of the experiment: Percent inhibition of viral DNA in the presence of 10 ug/mL compound compared to untreated infected controls in duck hepatocytes.
Experiment [3] relates to Vero. Nature of the experiment: Concentration required to inhibit plaque formation by HSV-1 strain KOSSB (TK-) in monolayers of vero cells. The class given is functional, cell-based. Particulars: Chlorocebus sabaeus. A digest of the protocol: as §1
The species entered for experiment [4] is Homo sapiens. Nature of the experiment: Concentration required to reduce the proliferation of PHA stimulated human peripheral blood T lymphocytes. The format is functional. Summed up:
(§2)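 Fresh human peripheral blood T lymphocytes stimulated with PHA and grown with drug. Cellular DNA synthesis followed by [methyl-3H]thymidine incorporation. Value is the concentration (μg/mL) reducing proliferation to 50% of untreated PHA-stimulated controls. Tested up to 50 μg/mL.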

The species entered for experiment [5] is Homo sapiens. Nature of the experiment: Concentration required to reduce the proliferation of PHA stimulated human peripheral blood T lymphocytes to 50% of untreated PHA Stimulated control. The format is functional. Summed up:
as §2

As a reminder, the EC50 is the concentration that produces a half-maximal response. The low end stands for a more potent agent, the high end for a less potent agent. One may read the CC50 as the concentration at which the toxic effect on the cells reaches its halfway point. Higher therefore signals lower toxicity to the cells. As a reminder, the Inhibition is the share of the control response that was lost under treatment. The IC50 is the concentration at which inhibition is half-maximal. A low value points to greater potency. Consider `C=Cc1cn(CCC(CO)CO)c(=O)[nH]c1=O`, for which the EC50 in the experiment with Vero [1] is above 25 µg/mL; in the experiment on Nucleic Acid, 3 µg/mL (≈ 12.5 µM); with Vero [3], above 50 µg/mL. The molecule further yielded a cytotoxic concentration (CC50) with Vero [2] above 100 µg/mL. Moreover, the Inhibition in the experiment with Duck hepatitis B virus amounted to 77.5%. Besides, the IC50 in the experiment filed under Homo sapiens [4] is above 50 µg/mL.
Turning to `C=Cc1cn(COCCO)c(=O)[nH]c1=O`, the concentration for a half-maximal effect (EC50) in the experiment with Vero [1] is above 25 µg/mL; in the experiment with Nucleic Acid it was above 10 µg/mL; in the experiment with Vero [3], above 50 µg/mL. This molecule also displayed a CC50 in the experiment on Vero [2] above 100 µg/mL. Also, in the experiment on Duck hepatitis B virus, the Inhibition worked out at 40.6%. The molecule further showed an IC50 in the experiment filed under Homo sapiens [4] above 50 µg/mL.
Take `C=Cc1cn(COC(CO)CO)c(=O)[nH]c1=O`: the EC50 is above 25 µg/mL in the experiment with Vero [1], 1 µg/mL (≈ 4.13 µM) in the experiment with Nucleic Acid and above 50 µg/mL with Vero [3]. For the same molecule, in the experiment on Vero [2], the half-maximal cytotoxic concentration (CC50) was above 100 µg/mL. In addition, the Inhibition with Duck hepatitis B virus is recorded as 81%. The molecule also showed an IC50 in the experiment listed under Homo sapiens [4] above 50 µg/mL.
Molecule `Nc1ccn([C@@H]2CSC(CO)O2)c(=O)n1` (single isomer, unassigned) [LAMIVUDINE] returned a 50% cytotoxic concentration (CC50) in the experiment on Vero [2] above 100 µg/mL. The same molecule yielded an EC50 with Nucleic Acid of 0.01 µg/mL (≈ 0.0436 µM). Further, the Inhibition in the experiment on Duck hepatitis B virus is 96%. For the same molecule, in the experiment listed under Homo sapiens [5], the IC50 was above 50 µg/mL.
As to `Nc1nc2c(ncn2COCCO)c(=O)[nH]1` [ACYCLOVIR], the EC50 with Vero [1] was found to be 0.5 µg/mL (≈ 2.22 µM); with Vero [3], 40 µg/mL (≈ 178 µM). This molecule also gave a CC50 in the experiment with Vero [2] above 100 µg/mL.
Regarding `Nc1nc2c(ncn2COC(CO)CO)c(=O)[nH]1` [GANCICLOVIR], the EC50 in the experiment with Nucleic Acid came to 1.5 µg/mL (≈ 5.88 µM).
On the same count and under the same terms, as for `Nc1nc(O)c2ncn(CCC(CO)CO)c2n1` [PENCICLOVIR], the figure is 0.3 µg/mL (≈ 1.18 µM).
